Compound activity deposited in PubChem by several laboratories.
This is a sample that favours compounds with a hit; in the whole collection about 1.7% have one here.
CSN inh: inhibitors of CSN-mediated cullin deneddylation, primary screen, biochemical, fluorescence polarization, uHTS | Purified CSN, SCF-Nedd8-OG deneddylation | 360,000 compounds, 0.38% hits | inhibition, % at 12.5 µM | AID 651999, 2013;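 active = pattern-corrected inhibition above about 35%, with an unprinted fluorescence ratio check between 0.5 and 1.5, limit read from the data, passing the limit was not always enough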
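Detection – fluorescence polarization · System – HEK293T-derived human Csn5 enzyme · Controls – substrate-only high control, full reaction low control · Timing – 90 min, room temperature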
Rpn11 block: Rpn11 (PSMD14) deubiquitinase inhibitors, primary screen, biochemical, fluorescence polarization, uHTS; 26S proteasome non-ATPase regulatory subunit 14 (Homo sapiens), O00487; inhibition, % at 20 µM; 360,000 compounds, 0.59% hits; human 26S proteasome, Ub4-pepOG fluorescence polarization; 20S core pre-blocked with epoxomicin; AID 588493, 2011;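 active = inhibition at 20 µM, scaled to each plate's controls, above about 33%, limit read from the data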
IDE inh: human IDE inhibitors in live cells, primary screen, fluorescence polarization, HEK cells, FAbetaB substrate. 320,000 compounds, 0.41% hits. FAbetaB cleavage. inhibition, % at 5.59 µM. Insulin-degrading enzyme (Homo sapiens), P14735;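 active = percent inhibition above the average of all tested compounds plus 3 SD, set per screening campaign, cut at about 16% in these data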;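 also: IDE supplied by intact live HEK cells; FP after avidin binding of uncleaved biotin substrate so inhibition keeps polarization high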
HNF4A DNA FP: change in binding of human HNF4A to DNA, primary screen, biochemical, fluorescence polarization, FITC-DNA. Hepatocyte nuclear factor 4-alpha (Homo sapiens), P41235. activity change, % at 10 µM. 360,000 compounds, 0.3% hits. 1 h; in the data active = activity change above about 30%, passing the limit was not always enough
TPT1 inh: Candida albicans TPT1 enzyme inhibitors, primary screen, biochemical, fluorescence polarization | tRNA 2'-phosphotransferase TPT1 (Candida albicans SC5314) | recombinant caTPT1, FP RNA substrate dephosphorylation | inhibition, % at 5 µM | 300,000 compounds, 0.81% hits;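 active = inhibition above the mean of all tested compounds plus 3 SD, set per screening campaign, cut at about 24% in these data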
IDE act: human IDE activators in live cells, primary screen, fluorescence polarization, HEK cells, FAbeta-B substrate; Insulin-degrading enzyme (Homo sapiens), P14735; FAbeta-B cleavage; 0% vehicle, 100% cell-free pure enzyme wells; activation, % at 5.96 µM; 340,000 compounds, 0.073% hits; AID 493087, 2011;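 active = activation above the mean of all tested compounds plus 3 SD, set per screening campaign, cut at about 17% in these data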
caTPT1 confirm: Candida albicans TPT1 inhibitors, confirmation, biochemical, fluorescence polarization, triplicate | shares compounds with TPT1 inh | inhibition, % at 5 µM | 2,400 compounds, 74% hits | recombinant caTPT1, RNase T1 coupled;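 active = inhibition above the primary screen limit, the mean inhibition of all tested compounds plus 3 SD, cut at about 25% in these data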
RNase T1 inh: RNase T1 inhibitors, counter-screen for TPT1 inhibitor project, biochemical, fluorescence polarization | shares compounds with TPT1 inh | RNase T1 cleavage, 1536-well | inhibition, % at 5 µM | 2,400 compounds, 83% hits | AID 2153, 2009;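 active = inhibition above the solvent-only control well mean plus 3 SD, limit set per screening run, cut at about 23% in these data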;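 also: inhibitors block cleavage so intact labeled substrate keeps polarization high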
Numbers stand for hits; - = inactive; . = no result shown.

SMILES	CSN inh	Rpn11 block	IDE inh	HNF4A DNA FP	TPT1 inh	IDE act	caTPT1 confirm	RNase T1 inh
O=C1NC(=O)C(=C/C=C/c2coc3ccc(Br)cc3c2=O)C(=O)N1	.	.	-	.	39	.	.	.
O=c1c2ccccc2nc(/C=C/c2ccccc2)n1-c1ccccc1O	-	-	-	-	-	-	.	.
CCOC(=O)[C@]12Cc3cc(Cl)ccc3[C@H]1N(C1CCCCC1)C(=O)c1ccccc12	-	.	.	-	.	.	.	.
Cc1cccc(-n2c(/C=C/c3ccc([N+](=O)[O-])o3)nc3ccccc3c2=O)c1	-	.	-	-	40	-	56	52
Nc1ccc2ccc3cccc[n+]3c2c1	-	-	-	-	-	46	.	.
CN1C2CCC1CC(=NO)C2	-	-	-	-	-	-	.	.
N#CC(C#N)=Cc1ccc(N2CCCC2)cc1	-	-	-	-	63	-	69	84
O=c1[nH]c2ccccc2n1C1CCN(Cc2ccc(-c3[nH]c4cc5ncnc5cc4nc3-c3ccccc3)cc2)CC1	-	.	.	-	.	.	.	.
CCCCn1c(O)c(C(CC)=NCCc2ccccc2)c(=O)[nH]c1=O	-	-	-	-	-	-	.	.
O=C(c1ccccc1)c1ccccc1N=Cc1c(O)[nH]c(=O)[nH]c1=O	-	-	-	-	-	-	.	.
O=C1NC(=S)N(c2ccccc2F)C(=O)/C1=C\c1cccs1	-	-	-	-	-	-	.	.
O=P1(c2ccccc2)CC=CC1	-	-	.	-	.	.	.	.
O=C(COc1ccc2ccc(=O)oc2c1)N1C[C@H]2C[C@@H](C1)c1cccc(=O)n1C2	-	-	-	-	-	-	.	.
O=C(COc1ccccc1)N1CCN(C2CCCC2)CC1	-	-	-	40	-	-	.	.
O=c1c(C=Nc2cccnc2Cl)c(O)n(CCCCl)c(=O)n1C1CCCCC1	49	.	-	-	63	-	86	99
O=C(c1ccccc1)C1NC1c1ccccc1 (stereo not drawn)	-	-	-	-	-	20	.	.
NS(=O)(=O)c1ccc(-c2ccc(C=C3C(=O)NC(=S)NC3=O)o2)cc1	.	.	-	.	36	.	.	.
C=CCNC(=S)/N=C/c1c(O)[nH]c(=O)[nH]c1=O	-	-	-	-	26	-	-	23
CCOC(=O)[C@]12Cc3cc(OC)ccc3[C@H]1N(C(C)C)C(=O)c1cc(OC)ccc12	-	.	.	-	.	.	.	.
Cc1nn(CC(C)C)c(Cl)c1C(=O)NC1CCC(C)CC1 (stereo not drawn)	-	-	-	-	-	-	.	.
NC(=S)/N=C/c1c(O)[nH]c(=O)[nH]c1=O	-	-	-	-	-	-	.	.
Cc1cccc(N2C(=O)NC(=O)/C(=C/c3cc4c(cc3[N+](=O)[O-])OCO4)C2=O)c1	-	-	-	-	-	-	.	.
NC1C2CN3CCN(C2)CC1(c1ccccc1)C3 (stereo not drawn)	-	-	-	75	-	-	.	.
CCc1ccccc1N1C(=O)NC(=O)/C(=C\c2cc(C)n(C)c2C)C1=O	-	-	-	-	-	-	.	.
CC1C(=O)CC2(C(C)C)CC12 (stereo not drawn)	-	-	.	-	.	.	.	.
Cc1ccsc1C(=O)C1CCCN(Cc2cnc(N3CCOCC3)s2)C1 (stereo not drawn)	101	-	-	-	-	-	.	.
CCCCn1c(N)c(C(=O)NCCN2CCOCC2)c2nc3ccccc3nc21	36	-	-	-	-	-	.	.
